For 98 compounds, cytotoxicity results are on record in ChEMBL document CHEMBL4513216, “Probing the Open Global Health Chemical Diversity Library for Multistage-Active Starting Points for Next-Generation Antimalarials” (ACS Infect Dis, 2020).

This data set is described as follows: Toxicity liver stage against HepG2, at 10uM. It counts as cell-based. The arrangement: test concentration 10 uM, cell line HepG2-A16-CD81EGFP. Particulars: human, HepG2-A16-CD81EGFP cells; read-out: INHIBITION
In short, it runs like this: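 Uninfected HepG2-A16-CD81EGFP cells, 3 × 10^3 per well, 1536-well, plated on prespotted compound at 10 μM final, parasite-free screening media added to match infected plates; puromycin 10 μM positive, DMSO 0.5% negative; run in parallel with 48 h PbLuc assay at 37 °C, 5% CO2; viability by CellTiter-Glo luminescence, normalized to controls.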
For the compound `CC(C)CNC[C@H]1O[C@H](Cc2cc(-c3ccccn3)on2)CC[C@@H]1O`, the cytotoxicity at 10 µM is -0.238%.

In the case of `CC(C)(C)CC(=O)N1CC[C@H]2CC(=O)N(CCc3c[nH]cn3)CC[C@H]2C1`, the cytotoxicity at 10 µM is -3.97%. To `O=C(CNC(=O)N1CCc2c([nH]c3ccc(Cl)cc23)C1)NCCCO` belongs 5.36%; to `O=C(NCC1CC1)c1cc2c(s1)CCN2C(=O)c1ccc(F)cc1`, 2.55%. Turning to `CN(Cc1cccnc1)Cc1cn2c(n1)CN(C1CCOCC1)CC2`, the cytotoxicity at 10 µM turned out to be 8.94%. For `CN(C)CCN1CCOCC2(CCCN(C(=O)c3cccc(O)c3)C2)C1` (stereo not drawn), the cytotoxicity at 10 µM was found to be 11.7%. For the compound `c1ccc(CO[C@H]2CO[C@@]3(CCCN(Cc4ccncc4)C3)C2)nc1`, the cytotoxicity at 10 µM came to 1.44%. As for `Cn1cc(C[C@H]2[C@H](O)CCN2C(=O)C2CCOCC2)cn1`, the figure is 13%.

Turning to `CC(C)NC(=O)C1CCN(c2nc3nc[nH]c(=O)c3s2)CC1`, the cytotoxicity at 10 µM is -3.79%. To `Cc1n[nH]c2c1C(c1ccc(O)c(Cl)c1)SCC(=O)N2` (stereo not drawn) belongs 10.4%; to `CN(C(=O)Cn1nc(-c2cccs2)ccc1=O)C1CCS(=O)(=O)C1` (stereo not drawn), 7.36%. As for `O=C(Cn1cc(I)cn1)Nc1cccnc1`, the figure is -2.59%; as for `CNC(=O)[C@H]1C[C@@H]2CN(C(=O)c3ccco3)C[C@@H]2N1S(C)(=O)=O`, -10.2%; as for `O=C(O)CCCC(=O)Nc1cnn(COc2ccc(F)cc2Cl)c1`, 8.69%. As for `c1cnc(-c2nn3c(CN4CCOCC4)nnc3s2)cn1`, the figure is 7.74%. With `NC(=O)c1c[nH]nc1NCc1ccc2c(c1)OCO2`, the cytotoxicity at 10 µM was -2.9%.

`O=S1(=O)NC(C2CCCN(S(=O)(=O)N3CCCC3)C2)=Nc2ccccc21` (stereo not drawn): the cytotoxicity at 10 µM was 2.17%. Take `COCCN1CCC1c1cc(NC2CCCC2)nc(C)n1` (stereo not drawn): the cytotoxicity at 10 µM is 0.994%.

Turning to `Cc1cc(Oc2ccccc2C)nc(C2CCCN2)n1` (stereo not drawn), the cytotoxicity at 10 µM came to 1.22%.

As for `CC(=O)N1CCC(c2[nH]ncc2S(C)(=O)=O)CC1`, the cytotoxicity at 10 µM is 0.752%.

With `CN1CCC(c2cccc(-c3cccc(C(=O)O)c3)n2)CC1`, the cytotoxicity at 10 µM is -6.55%. To `CCOCC(=O)N1C[C@@H](O)[C@H](NC(C)=O)C1` belongs -4.48%; to `NCCCC(=O)N1CCC2(CC1)CN(C(=O)c1ccc(Cl)cc1)CCO2`, 6.83%; to `NC(=O)c1cccc(CS(=O)(=O)CC(O)Cn2cccn2)c1` (stereo not drawn), -2.45%. On to `COc1ccccc1C1(CNC(=O)NCc2noc(C)n2)CC1`, for which the cytotoxicity at 10 µM is -0.343%.

For `CCOc1ccc(NC(=O)c2scnc2CC)cc1CO`, the cytotoxicity at 10 µM is -9.48%. As for `Cc1cc(NC(=O)CN2CCOC(CN(C)C)C2)n(C)n1` (stereo not drawn), the figure is 0.894%; as for `CC1CCC(O)(CSc2nnnn2C)CC1` (stereo not drawn), -8.03%; as for `CC1CCC(N2CCC(NS(=O)(=O)CCOC(C)C)CC2)CC1` (stereo not drawn), -0.45%. Turning to `CN(Cc1ncnn1C)C1CCN(c2sccc2C#N)C1=O` (stereo not drawn), the cytotoxicity at 10 µM is 10.2%.

Turning to `Cc1nnc(NC(=O)NCCN(C(=O)OC(C)(C)C)C2CC2)s1`, the cytotoxicity at 10 µM was found to be 5.53%.

For `COc1ccc(CN2CC(n3cccn3)C2)cc1F`, the cytotoxicity at 10 µM was -0.483%. As for `CN(C)S(=O)(=O)c1ccc(=O)n(CC2CCCCO2)c1` (stereo not drawn), the cytotoxicity at 10 µM is -8.58%.

For the compound `CCn1cnnc1CNC(=O)N(C)Cc1cccc(Cl)c1Cl`, the cytotoxicity at 10 µM was -16.2%. For the compound `Cc1cc(N2CCCC2)c(C#N)c(C)n1`, the cytotoxicity at 10 µM was found to be 10.4%. Consider `COCCN1CCC(CNC(=O)c2ccnc(-n3ccnc3)c2)CC1`, for which the cytotoxicity at 10 µM is -1.63%. To `Cc1ccoc1C(=O)NCCS(=O)(=O)N1CCSCC1` belongs -2.65%; to `N#Cc1csc(CNCCOc2ccc(Cl)cn2)c1`, -5.59%; to `CN(C)Cc1ccc(NC(=O)c2nccn3ccnc23)cc1`, -2.6%. To `COCCNS(=O)(=O)c1ccc(Cl)c(C(=O)N(C)Cc2sccc2C)c1` belongs -7.53%; to `Oc1cccc(CNC2CCN(CCc3ccncc3)CC2)c1`, -1.56%; to `COCCS(=O)(=O)NC(C)c1ccccc1Br` (stereo not drawn), 1.02%. To `CC(=O)NCCNC(=O)NCc1ccc(Br)cc1Cl` belongs 5.19%; to `CC(c1ccccc1)N1CCC(NC(=O)CCc2ccsc2)CC1` (stereo not drawn), 0.91%; to `Cc1nccn1-c1ncccc1NC(=O)CCOCC(C)C`, -2.59%. `Cc1n[nH]cc1CNC1(Cc2ccc(Br)cc2)CCCCC1`: the cytotoxicity at 10 µM is 14.1%.

Regarding `CCc1nc(NS(=O)(=O)c2ccc(C)cc2Cl)no1`, the cytotoxicity at 10 µM is -1.51%. To `CC1(NC(=O)Cc2csc(C(C)(C)C)n2)CCS(=O)(=O)C1` (stereo not drawn) belongs -4.17%; to `CS(=O)(=O)N[C@@H]1CCN(Cc2ccncc2)[C@H]1Cc1cccnc1`, -79.7%. As for `COCCC(=O)N1CCC2(CN(Cc3cccc(F)c3)C2)C1`, the figure is -74%; as for `CC1c2cccn2CCN1C(=O)CCCc1nc(-c2ccco2)no1` (stereo not drawn), 7.16%. To `CN1C(=O)CC(C(=O)O)C12CCN(Cc1cc(F)ccc1Cl)CC2` (stereo not drawn) belongs -0.309%; to `CNS(=O)(=O)CCn1cc(-c2ccc(NC(C)=O)cc2)nn1`, -4.5%. As for `COCCN1CCC(CN(CC2CCCO2)C(=O)Cc2cccs2)CC1` (stereo not drawn), the cytotoxicity at 10 µM was -0.894%.

On to `CN(Cc1cnc2ccccc2c1)C(=O)C(c1ccccc1F)N(C)C` (stereo not drawn), for which the cytotoxicity at 10 µM was -6.88%.

Consider `CC(Cc1ccc2c(c1)OCO2)c1cn(CCc2c[nH]cn2)nn1` (stereo not drawn), for which the cytotoxicity at 10 µM is 8.66%. To `CC(c1ccncn1)N(C)S(=O)(=O)NCc1ccccc1` (stereo not drawn) belongs -81.5%. To `CN(C)C[C@@H]1CN(C(=O)c2cc(S(N)(=O)=O)ccc2F)C[C@@H]1CO` belongs 4.83%; to `CC(C)Cc1ncc2c(n1)CN(c1nccc(NC(C)C)n1)C2`, -10.7%; to `Cc1cc(C)n(CC(C)NCCN2CCc3ccccc32)n1` (stereo not drawn), -7.73%.

Consider `Cc1cccc(CNC(=O)NCC2CCN(Cc3ncc[nH]3)C2)c1` (stereo not drawn), for which the cytotoxicity at 10 µM was determined as 1.86%.

With `CCc1cc(NCCNC(C)=O)nc(N2CCOCC2)n1`, the cytotoxicity at 10 µM came out at 2.38%. For `O=C(O)c1ccnc(-c2ccnc(N3CCCCCC3)n2)c1`, the cytotoxicity at 10 µM is -10%.

Turning to `CCN1CC2(CCN(CC3COCCO3)CC2)OC1=O` (stereo not drawn), the cytotoxicity at 10 µM is -4.15%. As for `O=C1CCCCN1Cc1cccc(OC(F)F)c1`, the figure is 3.17%; as for `CCCNCC1(O)CCCN(Cc2cccc(C)c2)C1=O` (stereo not drawn), -19.7%; as for `CCOc1ccc(Cl)c(C(=O)N2CCN(CC(C)(C)O)CC2)n1`, -5.72%. For the compound `CC(C)c1nn(C)c(N(C)C)c1CNCc1cccc2c1OCO2`, the cytotoxicity at 10 µM was -4.66%. For `COc1ccnc(N2CCN(CC(O)CN3CCOCC3)CC2)n1` (stereo not drawn), the cytotoxicity at 10 µM is -3.44%. To `Cc1nccn1C1CCCN(C(=O)c2ccc3cc[nH]c3c2)C1` (stereo not drawn) belongs -9.69%; to `CN(Cc1cnccn1)S(=O)(=O)N1CCCC1c1ccco1` (stereo not drawn), -15.6%; to `O=C(CCn1cccn1)N1CCSCC1`, -5.92%. Regarding `Cn1cnc(S(=O)(=O)NCCCN2CCCC2=O)c1Cl`, the cytotoxicity at 10 µM is -12.1%. As for `CCOc1ccnc(N2CCN(C(=O)c3ccn(C)c(=O)c3)CC2)n1`, the figure is -14.8%; as for `CC(C)n1cc(CN2CCCN(C(=O)CC3CCCCC3)CC2)cn1`, -10.8%. Consider `CCc1nnc(CN2CCCC(c3cc(C(N)=O)[nH]n3)C2)o1` (stereo not drawn), for which the cytotoxicity at 10 µM is -12.7%. As for `COc1cccc(-n2nnc(C(=O)N3CCN(C(C)=O)CC3)c2C)c1`, the figure is -13.2%. Consider `Cn1ccnc1CN1CCN(CC(O)c2ccccc2)CC1` (stereo not drawn), for which the cytotoxicity at 10 µM is -11.4%. As for `Cc1cc(C)n(CC2CCCN2CCS(C)(=O)=O)n1` (stereo not drawn), the figure is -3.95%. Take `Cc1nc2ccccc2c(=O)n1CCCC(=O)N1CCNC(=O)CC1`: the cytotoxicity at 10 µM is -11.8%. As for `Cc1nnc(CN2CCN(CC(O)c3ccccc3)CC2)o1` (stereo not drawn), the figure is -18.9%. As for `Cc1nc(CN2CCOC(Cn3cccn3)C2)no1` (stereo not drawn), the cytotoxicity at 10 µM is -11.6%. To `CCC1CN(CC(=O)N2CCN(C(C)=O)CC2)CCN1CCOC` (stereo not drawn) belongs -7.58%. To `Cc1ncsc1C(=O)NCCSCCCO` belongs -11.3%; to `CC(=O)NC1CCCN(C(=O)Nc2cnc3c(cnn3C(C)C)c2)C1` (stereo not drawn), -4.67%. With `Cc1nc(C2CCCN2CCCNS(C)(=O)=O)no1` (stereo not drawn), the cytotoxicity at 10 µM was -8.6%.

For the compound `CC(C)Oc1ncccc1CNC(=O)C1CCCN(C(=O)C2CC2)C1` (stereo not drawn), the cytotoxicity at 10 µM is -8.57%. Regarding `Cc1cnn(CC2CCCN2Cc2nnsc2Cl)c1` (stereo not drawn), the cytotoxicity at 10 µM is -8.72%. As for `O=C(CCc1nccs1)N1CCN(c2ccccc2F)CC1`, the figure is -9.42%. To `Fc1cnc(N2CCO[C@H]3[C@H](OCCN4CCCC4)CC[C@@H]32)nc1` belongs 1.33%. As for `O=C(N[C@@H]1CN(c2ncccn2)C[C@@H]2CCCO[C@@H]21)c1cccnc1`, the figure is 11.4%; as for `COCCC(=O)N1CCC2(CCN(Cc3ccc(C)cc3)CC2)C1`, -74.4%. Regarding `CN(Cc1ccncc1)C1COC2(CCN(Cc3cccs3)CC2)C1` (stereo not drawn), the cytotoxicity at 10 µM was -0.931%. In the case of `Cc1c(F)cccc1S(=O)(=O)NCCN`, the cytotoxicity at 10 µM is 1.99%. To `CN(C)S(=O)(=O)N1CCO[C@H]2[C@H](Oc3cccnc3)CC[C@@H]21` belongs 4.64%; to `CC[C@@H]1N(CC2CC2)CCC[C@]12CCC(=O)N2CCOC`, -5.15%; to `O=C(Nc1cccnc1)[C@H]1C[C@H]2OCC[C@H]2N(Cc2ccc(F)cc2)C1`, 0.592%. Consider `Cc1nnsc1C(=O)N1C[C@@H]2CC[C@H]1CN(c1cnccn1)C2`, for which the cytotoxicity at 10 µM was determined as 9.88%.
